According to ChEMBL document CHEMBL2177071, “The effect of Pro(2) modifications on the structural and pharmacological properties of endomorphin-2” (J Med Chem, 2012):

Legend:
[1] = molecular target: Delta-type opioid receptor (Rattus norvegicus) (UniProt P33533); test: (§1) Displacement of [3H][Ile5,6]deltorphin 2 from delta opioid receptor in Wistar rat brain membranes; type: cell membranes; conditions: Membrane
Summary of the method: (§2)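 Competitive displacement in crude rat brain membrane preparation, with the test peptide at a range of concentrations. Ki is calculated from EC50 by Cheng–Prusoff, Ki = EC50/(1+[ligand]/Kd), using Kd values from the literature. Means ± SEM, n ≥ 3.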

[2] = molecular target: Delta-type opioid receptor (Rattus norvegicus, UniProt P33533); test: as §1; type: cell membranes, Membrane; summary of the method: as §2
Delta-type opioid receptor, sequence (P33533 whole entry): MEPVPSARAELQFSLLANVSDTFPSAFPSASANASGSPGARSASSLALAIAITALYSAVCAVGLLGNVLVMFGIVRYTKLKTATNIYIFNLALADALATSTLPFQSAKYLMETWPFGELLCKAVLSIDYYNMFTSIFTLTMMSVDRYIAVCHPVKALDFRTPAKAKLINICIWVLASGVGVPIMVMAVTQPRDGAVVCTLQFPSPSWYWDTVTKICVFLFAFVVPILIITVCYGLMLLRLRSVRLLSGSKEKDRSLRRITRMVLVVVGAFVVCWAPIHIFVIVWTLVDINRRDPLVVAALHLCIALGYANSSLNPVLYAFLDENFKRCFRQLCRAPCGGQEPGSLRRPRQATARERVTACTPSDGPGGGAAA

[3] = Half life in Wistar rat brain homogenate; type: ADME, tissue-based
Summary of the method: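 Peptide incubated in crude rat brain membrane homogenate with a protein content of 4.7 mg/mL, and its disappearance followed over time. Half-life is calculated from pseudo-first-order kinetics. Means of at least three individual experiments ± SEM.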

Mu-type opioid receptor [4] = molecular target: T1, Mu-type opioid receptor (Rattus norvegicus, UniProt P33535); type: cell membranes, Wistar, Membrane
T1 sequence (P33535 whole entry): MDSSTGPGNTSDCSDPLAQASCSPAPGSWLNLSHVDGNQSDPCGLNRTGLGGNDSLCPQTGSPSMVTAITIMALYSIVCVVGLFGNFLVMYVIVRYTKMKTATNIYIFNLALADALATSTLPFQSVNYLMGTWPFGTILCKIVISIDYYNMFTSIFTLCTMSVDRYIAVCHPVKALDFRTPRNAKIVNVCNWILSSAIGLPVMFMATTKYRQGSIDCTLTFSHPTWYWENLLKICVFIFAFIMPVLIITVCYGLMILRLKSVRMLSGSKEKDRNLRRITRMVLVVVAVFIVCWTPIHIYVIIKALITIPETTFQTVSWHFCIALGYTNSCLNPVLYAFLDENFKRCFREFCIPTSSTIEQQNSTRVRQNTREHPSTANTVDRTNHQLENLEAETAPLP

Mu-type opioid receptor [5] = molecular target: T1, Mu-type opioid receptor; test: Agonist activity at mu opioid receptor in Wistar rat brain membranes after 60 mins by [35S]GTPgammaS binding assay; type: functional, cell membranes, Membrane

Delta-type opioid receptor (Rattus norvegicus), sequence (P33533 whole entry): as the sequence (P33533 whole entry) above

NC(=O)[C@H](Cc1ccccc1)NC(=O)[C@H](Cc1ccccc1)NC(=O)[C@@H]1CC=C[C@@H]1NC(=O)[C@@H](N)Cc1ccc(O)cc1
Activity [1]: Dose-dependent effect | Ki [2]: > 10000 nM

NC(=O)[C@H](Cc1ccccc1)NC(=O)[C@H](Cc1ccccc1)NC(=O)C[C@@H]1CCCN1C(=O)[C@@H](N)Cc1ccc(O)cc1
half-life [3]: 34 min | Ki (Mu-type opioid receptor [4]): 27 nM | EC50 (Mu-type opioid receptor [5]): 845 nM | Activity [1]: Dose-dependent effect | Ki [2]: > 10000 nM

NC(=O)[C@H](Cc1ccccc1)NC(=O)[C@H](Cc1ccccc1)NC(=O)[C@@H]1C[C@@H](O)CN1C(=O)[C@@H](N)Cc1ccc(O)cc1
half-life [3]: 17 min | Ki (Mu-type opioid receptor [4]): 44 nM | EC50 (Mu-type opioid receptor [5]): 66 nM | Activity [1]: Dose-dependent effect | Ki [2]: > 10000 nM

NC(=O)[C@H](Cc1ccccc1)NC(=O)[C@H](Cc1ccccc1)NC(=O)[C@@H]1CC=CC[C@@H]1NC(=O)[C@@H](N)Cc1ccc(O)cc1
Activity [1]: Dose-dependent effect | Ki [2]: > 10000 nM

NC(=O)[C@H](Cc1ccccc1)NC(=O)[C@H](Cc1ccccc1)NC(=O)[C@@H]1CCCN1C(=O)[C@@H](N)Cc1ccc(O)cc1 [ENDOMORPHIN 2]
half-life [3]: 5.8 min | Activity [1]: Dose-dependent effect

NC(=O)[C@H](Cc1ccccc1)NC(=O)[C@H](Cc1ccccc1)NC(=O)[C@H]1CC=C[C@H]1NC(=O)[C@@H](N)Cc1ccc(O)cc1
half-life [3]: > 1200 min | Activity [1]: Dose-dependent effect | Ki [2]: 9930 nM

NC(=O)[C@H](Cc1ccccc1)NC(=O)[C@H](Cc1ccccc1)NC(=O)[C@H]1CC=CC[C@H]1NC(=O)[C@@H](N)Cc1ccc(O)cc1
half-life [3]: > 1200 min | Activity [1]: Dose-dependent effect | Ki [2]: 1030 nM
